MPTP block = inhibitors of mitochondrial permeability transition pore; actives 1.4% (n = 360,000); AID 602449; inhibition, % at 10 µM; isolated mouse mitochondria, Ca2+ swelling absorbance, 30 min;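 active = inhibition of 50% or more, scaled per plate between neutral and stimulator controls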;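 note: 0% = DMSO wells given calcium and 100% = 1 mM EGTA wells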
NR3A LBD binder = modulates the human NR3A ligand-binding domain | Tm shift relative to glycine control, % at 25 µM | actives 2.5% (n = 340,000) | NR3A LBD differential scanning fluorimetry, Tm shift; 0% = protein alone, 100% = glycine-bound protein;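 active = melting temperature shift of at least 10% of the positive control shift, at one fixed dose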
UPR XBP1 act = adaptive UPR (XBP1) activation | CHO-XBP1 luciferase reporter, IRE1-XBP1 UPR activation, luminescence; percent of tunicamycin response, DMSO as zero | activation, % at 20 µM | actives 0.33% (n = 330,000) | AID 463104;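 active = versus positive control, 20 µM dose yields 30% or more activation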;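 note: 100% = tunicamycin at 10 µg/mL and 0% = DMSO only wells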
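Signal: luciferase luminescence; Assay system: CHO-XBP1 luciferase reporter cells; Amount: one thousand reporter cells per well; Dosing: 20 µM single concentration, DMSO 1%; Benchmarks: high control tunicamycin 10 µg/mL final, low control DMSO vehicle only; Schedule: 6 h compound exposure at 37 °C, 5% CO2; Evaluation: percent activation relative to tunicamycin reference.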
aDG glyco up = increases alpha dystroglycan glycosylation. Pro5-aDG cells, alpha-DG glycosylation AlphaScreen (IIH6); 0% Pro5, 100% B10-LARGE cell signal. activation, % at 10 µM. actives 0.22% (n = 360,000);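 active = activation of at least 8% versus controls, or a plate z-score of at least 8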;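 note: Pro5 are CHO cells carrying HIG-tagged alpha-DG that lacks glycosylation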
CHOP UPR activ = activators of apoptotic arm of unfolded protein response (CHOP) | CHO-CHOP luciferase reporter, UPR activation, luminescence; percent of tunicamycin response over DMSO baseline | activation, % at 10 µM | actives 0.34% (n = 330,000);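 active = at 10 µM dose, activation of 40% or more, normalized to positive control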;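 note: 100% = tunicamycin at 10 µg/mL and 0% = DMSO alone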
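Test system: CHO CHOP reporter cells. Input: 500 CHO-CHOP cells per well. Medium: F12 with 10% FBS. Technique: luciferase luminescence. Measure: percent activation relative to tunicamycin control. Dosing: 10 µM compound, 0.5% DMSO. Timing: 16-18 h cell attachment, then 6 h compound exposure, 37 °C.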
CHOP inh = inhibitors of CHOP induction in ER stress response | CHO-K1 CHOP-promoter luciferase, tunicamycin-induced, 15-18 h | inhibition, % at 10 µM | actives 3.8% (n = 220,000) | AID 2732;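 active = compounds that reduced the stress-induced luciferase reporter signal by more than about 70% of percent inhibition, limit read from the data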;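 note: 0% = tunicamycin plus vehicle and 100% = wells without tunicamycin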
Rh123 counter = Rhodamine 123 counter-screen of mitochondrial pore hits; inhibition, % at 10 µM; actives 78% (n = 5,000); isolated mitochondria, membrane potential, Rhodamine 123 fluorescence; shares compounds with MPTP block; AID 624504; in the data active = inhibition above about 22%;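 note: 0% = DMSO vehicle and 100% = positive control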
MPTP abs DR = MPTP inhibition, dose response swelling confirmation; shares compounds with MPTP block; isolated mitochondria swelling, absorbance; IC50, µM; actives 58% (n = 780); in the data active = IC50 below about 20 µM
MPTP cs DR = active in counter-screen for permeability transition pore inhibitors; shares compounds with MPTP block; actives 49% (n = 780); AID 651564; isolated mitochondria counterscreen, fluorescence read-out; IC50, µM; in the data active = IC50 below about 80 µM
Numbers without * were called inactive; i = inactive; x = no result shown. A selection: hits, their analogues and other compounds. The true share with any hit is near 5.6%.

SMILES | MPTP block | NR3A LBD binder | UPR XBP1 act | aDG glyco up | CHOP UPR activ | CHOP inh | Rh123 counter | others
CC(=O)C1=C(C)NC(SCC(=O)Nc2nccs2)=C(C#N)C1c1ccccc1Cl (stereo unspecified) | 2 | -8 | -1 | 0 | 0 | 26 | x
CN(Cc1cccs1)c1ncnc2sccc12 | 57* | 0 | 2 | 2 | 2 | 65 | 63*
CCC(C)(C)n1nnnc1C(c1ccccc1)N1CCc2ccccc2C1 (stereo unspecified) | 2 | 3 | 2 | 0 | -1 | 15 | x
CCOC(=O)/C(=C\Nc1ccccc1C(F)(F)F)Sc1ncc(C(F)(F)F)cc1Cl | 95* | 0 | -2 | 0 | 0 | 10 | 1 | MPTP abs DR=i;MPTP cs DR=>80
CC(=O)NC(c1ccccc1)c1nc(-c2ccc(Cl)cc2)cs1 (stereo unspecified) | 0 | x | x | 0 | x | x | x
COC(=O)C1=C(C)N(Cc2ccccc2)C(=NCc2cccc(C(F)(F)F)c2)N[C@H]1c1cccc(F)c1 | 80* | -37 | 9 | 0 | 12 | x | -5
O=C(Nc1ccc(N2C(=O)C3C4C=CC(C4)C3C2=O)cc1)Nc1nncs1 (stereo unspecified) | -2 | -7 | -1 | 0 | 1 | x | x
Cc1ccc(NC(=O)C(c2ccccc2)c2ccccc2)c(O)c1 | 3 | -4 | -2 | 0 | 0 | x | x
O=C(CSc1nc2ccsc2c(=O)n1CC1CCC(C(=O)O)CC1)NCCc1ccc(Cl)cc1 (stereo unspecified) | -2 | -3 | -3 | 0 | 1 | x | x
C=C(C)c1cccc(C(C)(C)NC(=O)Nc2ccc(C(C)=O)cc2)c1 | 82* | -3 | 2 | 0 | -1 | 22 | 83*
O=[N+]([O-])c1ccc(O)c(/C=N/Nc2nc3ccccc3[nH]2)c1 | 9 | 7 | 4 | 1 | 5 | 39 | x
CCN(CC)C(=O)c1cccc(NC(=O)c2ccccc2OCc2c(C)noc2C)c1 | -1 | -1 | 3 | 0 | 0 | x | x
CSc1ccccc1NC(=S)Nc1cccc(C(F)(F)F)c1 | 94* | -4 | -1 | 0 | 2 | 16 | 92*
O=C(Nc1ccccc1)Nc1cccc2ccccc12 | 71* | 4 | -1 | 0 | 3 | 9 | 75*
Cc1c(Cl)cccc1NC(=O)CCN1CCC(C(N)=O)CC1 | -1 | -5 | -3 | 0 | 5 | x | x
Cc1sc2ncnc(NCC3COc4ccccc4O3)c2c1C (stereo unspecified) | 100* | 1 | x | 4 | x | 76* | 95*
CNC(=S)N(Cc1ccc2c(c1)OCO2)C1CC(=O)N(c2ccccc2)C1=O (stereo unspecified) | 3 | 8 | 1 | 0 | 1 | 12 | x
N=C1/C(=C\c2coc3ccc(O)cc3c2=O)C(=O)N=C2SC=CN12 | 1 | -5 | -1 | 0 | -2 | -1 | x
CSCCC1NC2(C(=O)Nc3c(Cl)cccc32)[C@@H]2C(=O)N(C3CCCC3)C(=O)[C@H]12 (stereo partly specified) | 2 | 0 | -3 | 0 | -1 | 15 | x
O=C(NCc1cccnc1)c1ccc(-c2ccc(F)c(F)c2)c2ccoc12 | 92* | x | x | 4 | x | x | 84*
Cc1cc(C(=O)Nn2c(-c3ccc(Br)cc3)nc3ccccc3c2=O)ccc1[N+](=O)[O-] | 67* | 8 | 0 | 1 | -1 | 91* | 87*
COc1cccc(NC(=O)Nc2cc(Cl)ccc2C)c1 | 92* | 21* | 2 | 1 | 0 | -7 | 82*
CCOC(=O)c1ccc(NC(=S)NC(=O)c2nn(CC)cc2Br)cc1 | 3 | -2 | -1 | 0 | 0 | 41 | x
Cc1ccc(OC(=O)N(C)C[C@@H]2OCc3cn(nn3)CCCC(=O)N([C@H](C)CO)C[C@H]2C)cc1 | 1 | x | x | 0 | x | x | x
COc1ccc(CNS(=O)(=O)c2ccc3c(c2)CC(C)N3C(=O)C2CC2)cc1 (stereo unspecified) | 99* | -1 | -4 | 0 | -1 | x | 88*
SMILES | MPTP block | NR3A LBD binder | UPR XBP1 act | aDG glyco up | CHOP UPR activ | CHOP inh | Rh123 counter | others
O=C(Nc1cccc(C(F)(F)F)c1)c1sc(Cl)nc1C(F)(F)F | 83* | -6 | -5 | 0 | 2 | x | 77*
Cc1cc2nc(CCN(C(=S)NCC3CCCO3)C3CCCC3)[nH]c2cc1C (stereo unspecified) | -1 | -1 | 5 | 1 | 0 | 0 | x
Fc1ccc(NC(=S)NNc2ncc(C(F)(F)F)cc2Cl)c(F)c1 | 94* | -8 | -1 | 1 | -3 | 34 | 94*
CC(C)CCC(C)N=Cc1c(O)n(Cc2ccccc2)c(=O)c2ccccc12 (stereo unspecified) | -1 | -4 | 1 | 0 | 3 | 25 | x
CO/N=C/c1ccc(N2CCN(C(=O)c3ccc(Cl)cc3Cl)CC2)c([N+](=O)[O-])c1 | 78* | -8 | 3 | 2 | 4 | 55 | 60*
O=c1cc(-c2ccccc2Cl)oc2c(NS(=O)(=O)c3cc(Cl)cc(Cl)c3O)ccc(O)c12 | 70* | 5 | -2 | 0 | -1 | 48 | 6
Cc1ccc(-c2nnn(CC(=O)N(Cc3cccs3)C(C(=O)NC3CCCC3)c3ccco3)n2)o1 (stereo unspecified) | 2 | 1 | 2 | 0 | -1 | 67 | x
Cc1cc(C)cc(NC(=S)NCCSc2ccc(Cl)cc2)c1 | 87* | 13* | -1 | 1 | -2 | 88* | 98*
O=C(CSc1ccc(Cl)cc1)Nc1nnc(-c2ccco2)o1 | -3 | -3 | -5 | 0 | 1 | x | x
COc1cccc(/C=C2/Sc3ccc(C(=O)NCCN4CCCC4)cc3NC2=O)c1 | 55* | 7 | 1 | 0 | 0 | x | -19 | MPTP abs DR=6*;MPTP cs DR=77*
CSc1nc(-c2ccc(Cl)cc2Cl)[nH]c(=O)c1C#N | 88* | -8 | -1 | 0 | 1 | 34 | 89*
O=C(NCCCSc1ccccc1)c1cc(Br)ccc1O | 75* | 5 | -3 | 0 | -1 | x | 86*
COc1ccc(NS(=O)(=O)c2cccc(NC(=O)c3ccc(S(=O)(=O)N4CCCCCC4)cc3)c2)cc1 | 84* | 5 | 1 | 4 | 8 | 75* | 86*
Cc1cc2nc(CCN(C(=S)NCC(C)C)C3CCCC3)[nH]c2cc1C | 85* | -3 | -6 | 4 | -1 | 43 | 84*
FC(F)Sc1ccc(NC(=S)NCc2ccccc2)cc1 | 85* | 12* | -2 | 1 | 1 | 32 | 92*
Cc1ccccc1C(=O)O/N=C(\N)c1cccc([N+](=O)[O-])c1 | -1 | -7 | -1 | 0 | 2 | 37 | x
O=[N+]([O-])c1ccc(/C=N/NC(=S)Nc2ccc(Cl)cc2Cl)s1 | 52* | 11* | 5 | 1 | 4 | -24 | 61*
